Assay results from PubChem BioAssay.
Records with an inconclusive call do not appear.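 How the source made its calls, unless noted: active means viability increase at or above a cutoff of the median across tested compounds plus 3 SD (cut at about 8.5% in these data, passing the limit was not always enough); inconclusive means some gains above the cutoff, reason not given; inactive means the rest.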

Legend:
[1] = S. cerevisiae growth inhibition in permissive medium (OD615), pilot counter-assay for S. cerevisiae lifespan shortening project, permissive growth control (AID 705;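 active means growth inhibition above 25% in both replicates, a cutoff set 3 SD above the mean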); details: OD615, 24 h, at 10 µM, hits give high values
Method in brief: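 Material: engineered DeaD yeast; Compound: one dose 10 µM, DMSO 0.25% final; Detection: absorbance (optical density) at 615 nm; Buffer or medium: permissive raffinose/galactose medium; Timing: 24 h exposure, 30 °C.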

[2] = S. cerevisiae growth inhibition in restrictive medium, OD615, pilot screen, restrictive growth control, yeast lifespan reduction project (AID 706;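 active means growth inhibition above a set limit, 3 SD over mean compound inhibition, in both replicates, cut at about 43% in these data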;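 further: modified DeaD lifespan yeast strain shifted to restrictive glucose medium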); details: OD615, 48 h, at 10 µM, hits give high values
Method in brief: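 Buffer or medium: restrictive glucose medium (CSMM-D); test system: modified S. cerevisiae; doses: single dose of 10 µM compound final, 0.25% DMSO; schedule: 48 h compound exposure at 30 °C; detection: absorbance (optical density) measured at 615 nm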

[3] = doxorubicin toxicity protection in MRP-1 cells – H69AR cells, CellTiter-Glo, duplicate, MRP-1 activator project, pilot screen (AID 807); details: H69AR viability with doxorubicin, CellTiter-Glo luminescence; at 10 µM; hits give high values;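 further: compound pretreatment 18-22 h then 72 h combined with doxorubicin; 0% = doxorubicin alone and 100% = vehicle without doxorubicin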
[4] = viability of HCT116 without oncogenic beta-catenin – human colon tumor cells, pilot screen (AID 823;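 active means cell viability at or below a set limit in both duplicate runs, the limit being the all-compound median minus 4 SD, cut at about 23% in these data, passing the limit was not always enough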;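 further: 0% = wells killed by 20 µM Hyamine and 100% = untreated DMSO cell wells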); details: HCT116 beta-catenin knockout viability, CellTiter-Glo, 60 h; at 10 µM; hits give low values
[5] = viability of PTEN-null HCT116 cells – cell-based, HCT116 clonal line, CellTiter-Glo, pilot screen (AID 824;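 active means viability at or below 27.92% in each of two runs, the all-compound median minus 4 SD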;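 further: 0% = 20 µM Hyamine control and 100% = vehicle cell control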); details: HCT116 PTEN-deleted viability, 60 h, at 10 µM, hits give low values
[6] = RAM pathway blockade in budding yeast – dse1pr::URA3 reporter, 5-FOA selection, pilot screen (AID 869;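 active means inhibition over a set limit, the all-compound mean plus 3 SD, in both replicate runs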;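 further: 0% = DMSO wells with no growth and 100% = 10 µM 1-NA-PP1 with full growth; RAM network block rescues cells from 5-FOA so hits raise OD615 growth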); details: S. cerevisiae dse1pr::URA3 5-FOA growth, OD615, 2 d; at 10 µM; hits give high values; strain carries analog-sensitive mutant Cbk1 kinase
[7] = RAM signaling pathway blockade in yeast – S. cerevisiae, Pdr1DBD-CYC8 efflux-inhibited sensitized strain, primary screen (AID 1298;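 active means RAM network inhibition above 8.4% in each of two replicates, 3 SD over the compound average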;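 further: 0% = DMSO untreated cells without growth and 100% = 10 µM 1-NA-PP1 full growth; higher means more yeast growth rescued from 5-FOA killing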); details: S. cerevisiae cbk1-as DSE1-URA3 strain, 5-FOA growth OD615, 2 d; at 50 µM; hits give high values

NC(=O)CSc1nnc(-c2ccncc2)n1-c1ccc(Cl)cc1
inactive: growth inhibition [1] -5.39% | growth inhibition [2] 0.11% | viability increase [3] -1.78% | viability [4] 97.7% | viability [5] 94.1% | inhibition [6] 0.785% | RAM network inhibition [7] 1.57%

Cn1c(=O)c2c(SCC(=O)NCc3ccco3)nc(CC(C)(C)C)nc2n(C)c1=O
inactive: growth inhibition [1] -3.79% | growth inhibition [2] -0.895% | viability increase [3] -4.81% | viability [4] 72.5% | viability [5] 70.6% | inhibition [6] 0.775% | RAM network inhibition [7] 5.97%

O=C(NCC1CCCO1)NC1(C(F)(F)F)Oc2ccccc2O1 (centres undefined)
inactive: growth inhibition [1] -24.1% | growth inhibition [2] -16% | viability increase [3] -7.32% | viability [4] 60.8% | viability [5] 67.1% | inhibition [6] 1.9% | RAM network inhibition [7] 2.09%

COc1ccc(NC(C)=O)cc1NC(=O)CSc1nnc(-c2cccnc2)n1C
inactive: growth inhibition [1] -5.75% | growth inhibition [2] -0.47% | viability increase [3] -0.83% | viability [4] 104% | viability [5] 100% | inhibition [6] 0.485% | RAM network inhibition [7] 1.19%

COc1ccccc1OCC(=O)NC1CCCCCC1
inactive: growth inhibition [1] -5.33% | growth inhibition [2] -8.23% | viability increase [3] -0.27% | viability [4] 96.3% | viability [5] 88.8% | inhibition [6] -0.49% | RAM network inhibition [7] 0.78%

CN(CC(=O)NCCC1=CCCCC1)S(=O)(=O)c1ccc2c(c1)c(=O)n(C)c(=O)n2C
inactive: growth inhibition [1] -7.74% | growth inhibition [2] -27.4% | viability increase [3] -1.64% | viability [4] 84.4% | viability [5] 76.8% | inhibition [6] 2.88% | RAM network inhibition [7] 4.5%

Cc1oc2c(c(=O)c1C)C(=O)CC(c1ccccc1)C2 (centres undefined)
inactive: growth inhibition [1] -10.3% | growth inhibition [2] -15.9% | viability increase [3] -3.41% | viability [4] 88.5% | viability [5] 91% | inhibition [6] 0.115% | RAM network inhibition [7] -1.15%

O=C1CC(Nc2ccc(N3CCOCC3)cc2)C(=O)N1c1ccccc1F (centres undefined)
inactive: growth inhibition [1] 1.41% | growth inhibition [2] -5.97% | viability increase [3] -2.99% | viability [4] 110% | viability [5] 105% | inhibition [6] 1.53% | RAM network inhibition [7] 5.38%

COc1ccc(S(=O)(=O)Cc2ccc(C(=O)NC(C)C)o2)cc1
inactive: growth inhibition [1] -1.35% | growth inhibition [2] 0.215% | viability increase [3] 1.22% | viability [4] 108% | viability [5] 99.6% | inhibition [6] -0.2% | RAM network inhibition [7] 1.2%

CCOCCn1c(CN2CCC(C)CC2)nc2c1c(=O)n(C)c(=O)n2C
inactive: growth inhibition [1] 7.15% | growth inhibition [2] -2.44% | viability increase [3] -1.22% | viability [4] 91.8% | viability [5] 91.5% | inhibition [6] 0.02% | RAM network inhibition [7] -0.56%

CCOC(=O)c1c(-c2ccccc2)c(C(C)=O)c(=O)n(C)c1C
inactive: growth inhibition [1] -19% | growth inhibition [2] -9.79% | viability increase [3] -3.81% | viability [4] 95.9% | viability [5] 94.1% | inhibition [6] 4.63% | RAM network inhibition [7] 1.72%

CCN(CC)CC(=O)n1c2c(c3ccccc31)CCCC2
inactive: growth inhibition [1] 4.59% | growth inhibition [2] -2.73% | viability increase [3] -1.1% | viability [4] 94.5% | viability [5] 99.5% | inhibition [6] 0.57% | RAM network inhibition [7] 0.67%

O=c1[nH]c2c(s1)C=Nc1ccccc1N2
inactive: growth inhibition [1] -5.34% | growth inhibition [2] 3.4% | viability increase [3] -2.29% | viability [4] 89.9% | viability [5] 91.6% | inhibition [6] 1.6% | RAM network inhibition [7] 0.32%

COc1ccc(-n2nnc3c(=O)n(CC(=O)N4CCCCC4)cnc32)cc1
inactive: growth inhibition [1] -0.235% | growth inhibition [2] 4.3% | viability increase [3] -0.73% | viability [4] 96.1% | viability [5] 94.6% | inhibition [6] 0.975% | RAM network inhibition [7] -0.05%

Cc1ccc(S(=O)(=O)Cc2ccc(C(=O)N3CCCCCC3)o2)cc1
inactive: growth inhibition [1] -10.6% | growth inhibition [2] -22.4% | viability increase [3] -1.93% | viability [4] 98.8% | viability [5] 96.2% | inhibition [6] 1.73% | RAM network inhibition [7] 8.33%

COc1ccc(OC)c(CCNC(=O)CN2C(=O)CC(C)(C)S(=O)(=O)c3ccccc32)c1
inactive: growth inhibition [1] -4.35% | growth inhibition [2] -14.1% | viability increase [3] -2.6% | viability [4] 101% | viability [5] 92.3% | inhibition [6] -0.045% | RAM network inhibition [7] 2.76%

O=C(COC(=O)c1cnccn1)c1ccc(Br)cc1
inactive: growth inhibition [1] -9.27% | growth inhibition [2] -14.4% | viability increase [3] 0.41% | viability [4] 101% | viability [5] 96.7% | inhibition [6] 1.94% | RAM network inhibition [7] 2.72%

O=S(=O)(c1cc(Cl)ccc1Cl)N1CCN(Cc2ccc3c(c2)OCO3)CC1
inactive: growth inhibition [1] -18.5% | growth inhibition [2] -8.86% | viability increase [3] 0.21% | viability [4] 94.8% | viability [5] 83.7% | inhibition [6] 0.37% | RAM network inhibition [7] 2.23%

CN(CC(=O)NC1CCCCCCC1)S(=O)(=O)c1cccc2cccnc12
inactive: growth inhibition [1] 0.055% | growth inhibition [2] 0.405% | viability increase [3] -1.32% | viability [4] 93.2% | viability [5] 87.1% | inhibition [6] 1.26% | RAM network inhibition [7] 2.33%

Cn1c(SCC(=O)NCC2CCCO2)nc2c([nH]c3ccccc32)c1=O (centres undefined)
inactive: growth inhibition [1] 2.66% | growth inhibition [2] -9.87% | viability increase [3] -5.32% | viability [4] 90.5% | viability [5] 91.7% | inhibition [6] 0.065% | RAM network inhibition [7] 2.79%

CC(C)COC(=O)C1C2C=CC3(CN(C4CCCC4)C(=O)C13)O2 (centres undefined)
inactive: growth inhibition [1] -14.1% | growth inhibition [2] -0.515% | viability increase [3] -1.25% | viability [4] 107% | viability [5] 92.8% | inhibition [6] 2.07% | RAM network inhibition [7] 2.04%

CC(C)CCNC(=O)Cn1cc2c(n1)CCCCC2
inactive: growth inhibition [1] 3.78% | growth inhibition [2] 2.78% | viability increase [3] -1.8% | viability [4] 106% | viability [5] 100% | inhibition [6] 1.82% | RAM network inhibition [7] 1.38%

CC1CCN(c2nc(-c3ccncc3)nc3ccccc23)CC1
inactive: growth inhibition [1] 6.84% | growth inhibition [2] -2.73% | viability increase [3] -5.28% | viability [4] 40.4% | viability [5] 58.7% | inhibition [6] 0.745% | RAM network inhibition [7] 5.56%

CCC(C)NC(=O)Cn1cc2c(n1)CCC(C)C2 (centres undefined)
inactive: growth inhibition [1] -6.78% | growth inhibition [2] 6.43% | viability increase [3] -1.54% | viability [4] 103% | viability [5] 97.3% | inhibition [6] 0.14% | RAM network inhibition [7] 0.42%

Cc1nc2sc(C(c3cccs3)N3CCN(c4ccccc4)CC3)c(O)n2n1 (centres undefined)
inactive: growth inhibition [1] 0.19% | growth inhibition [2] 5.34% | viability increase [3] -0.21% | viability [4] 96.5% | viability [5] 94.8% | inhibition [6] 1.19% | RAM network inhibition [7] 2.14%

CCN(CC)Cc1c(O)ccc2c(-c3ccccc3)cc(=O)oc12
inactive: growth inhibition [1] -5.29% | growth inhibition [2] -1.64% | viability increase [3] -1.73% | viability [4] 94.3% | viability [5] 94.7% | inhibition [6] 1.23% | RAM network inhibition [7] 1.08%

O=C(NCc1ccccn1)Nc1cccc(Cl)c1
inactive: growth inhibition [1] -14.7% | growth inhibition [2] -9.4% | viability increase [3] -2.22% | viability [4] 97.7% | viability [5] 94.5% | inhibition [6] 0.095% | RAM network inhibition [7] 2.46%
